From ChEMBL document CHEMBL1134398, “Synthesis, structure-activity relationships, and pharmacokinetic profiles of nonpeptidic difluoromethylene ketones as novel inhibitors of human chymase” (J Med Chem, 2001)
Calls of active or inactive are those of the source. No cut-off for these calls is given here.

Legend:
[1] = biological target: T1, Chymase (Homo sapiens, UniProt P23946); assay: In vitro inhibitory activity was determined against human heart chymase
T1 sequence (P23946 whole entry): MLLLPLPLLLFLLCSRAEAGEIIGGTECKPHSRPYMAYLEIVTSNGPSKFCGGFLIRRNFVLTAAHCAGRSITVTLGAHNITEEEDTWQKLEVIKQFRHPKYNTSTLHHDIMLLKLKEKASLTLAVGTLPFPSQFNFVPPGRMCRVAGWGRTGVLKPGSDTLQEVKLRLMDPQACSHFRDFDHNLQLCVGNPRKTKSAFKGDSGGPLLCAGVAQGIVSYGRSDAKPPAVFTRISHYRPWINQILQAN

[2] = The selectivity was determined for chymotrypsin to that of chymase
[3] = biological target: Prothrombin (Homo sapiens) (UniProt P00734); assay: Inhibitory activity against human plasma thrombin (10 uM); No inhibition; assay type: cell-free
[4] = (§1) Steady state volume of distribution was determined; assay type: ADME, organism-based, Canis lupus familiaris; details: dog, in vivo; read-out: Vdss
Summary of the method: (§2)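 Male Sprague–Dawley rats (204–222 g) and male beagles (11.4–12.5 kg), n=3 each, fasted 18 h before and 4 h after dosing. Plasma sampled up to 24 h, quantified by LC–MS/MS with internal standard. AUC 0–infinity.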

[5] = Pharmacokinetic parameter AUC after oral administration to dogs; assay type: ADME, organism-based, Canis lupus familiaris; details: dog, in vivo
Summary of the method: (§3)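 10 mg/kg by gavage to fasted male rats (suspension 10 mg/mL, 0.5% HPMC) or male beagles (solution 2.5 mg/mL, DMSO–PEG-400–1 M HCl–saline 2:38:10:50), n=3. Plasma sampled up to 24 h, assayed by LC–MS/MS. Cmax and Tmax taken from measured values. BA = (AUCpo×dose iv)/(AUCiv×dose po)×100, using 1 mg/kg iv.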

[6] = as §1; assay type: ADME, organism-based; details: rat, in vivo; read-out: Vdss; summary of the method: as §2
[7] = biological target: T2, Mast cell protease 9 (Mus musculus, UniProt O35164); assay: Inhibitory activity against mouse peritoneal chymase
T2 sequence (O35164 whole entry): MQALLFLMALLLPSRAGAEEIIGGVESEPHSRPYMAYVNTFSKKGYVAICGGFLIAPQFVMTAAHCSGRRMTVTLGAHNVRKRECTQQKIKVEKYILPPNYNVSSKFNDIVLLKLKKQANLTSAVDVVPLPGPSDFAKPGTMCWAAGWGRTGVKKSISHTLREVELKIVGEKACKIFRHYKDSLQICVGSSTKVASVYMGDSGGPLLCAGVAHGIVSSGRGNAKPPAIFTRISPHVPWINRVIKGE
Summary of the method: (§4)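 Chymotrypsin-type assay: purified enzyme hydrolyzes succinyl-Ala-Ala-Pro-Phe-p-nitroanilide, with p-nitroaniline release followed at 405 nm. Ki derived, as means ± SEM of three independent experiments. Human heart chymase was a purified preparation.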

[8] = Pharmacokinetic parameter AUC after intravenous administration to dogs; assay type: ADME, organism-based, Canis lupus familiaris; details: dog, in vivo; summary of the method: as §2
[9] = biological target: Angiotensin-converting enzyme (Homo sapiens) (UniProt P12821); assay: Inhibitory activity against human angiotensin I converting enzyme (10 uM); No inhibition
Sequence of Angiotensin-converting enzyme (Homo sapiens) (P12821 whole entry): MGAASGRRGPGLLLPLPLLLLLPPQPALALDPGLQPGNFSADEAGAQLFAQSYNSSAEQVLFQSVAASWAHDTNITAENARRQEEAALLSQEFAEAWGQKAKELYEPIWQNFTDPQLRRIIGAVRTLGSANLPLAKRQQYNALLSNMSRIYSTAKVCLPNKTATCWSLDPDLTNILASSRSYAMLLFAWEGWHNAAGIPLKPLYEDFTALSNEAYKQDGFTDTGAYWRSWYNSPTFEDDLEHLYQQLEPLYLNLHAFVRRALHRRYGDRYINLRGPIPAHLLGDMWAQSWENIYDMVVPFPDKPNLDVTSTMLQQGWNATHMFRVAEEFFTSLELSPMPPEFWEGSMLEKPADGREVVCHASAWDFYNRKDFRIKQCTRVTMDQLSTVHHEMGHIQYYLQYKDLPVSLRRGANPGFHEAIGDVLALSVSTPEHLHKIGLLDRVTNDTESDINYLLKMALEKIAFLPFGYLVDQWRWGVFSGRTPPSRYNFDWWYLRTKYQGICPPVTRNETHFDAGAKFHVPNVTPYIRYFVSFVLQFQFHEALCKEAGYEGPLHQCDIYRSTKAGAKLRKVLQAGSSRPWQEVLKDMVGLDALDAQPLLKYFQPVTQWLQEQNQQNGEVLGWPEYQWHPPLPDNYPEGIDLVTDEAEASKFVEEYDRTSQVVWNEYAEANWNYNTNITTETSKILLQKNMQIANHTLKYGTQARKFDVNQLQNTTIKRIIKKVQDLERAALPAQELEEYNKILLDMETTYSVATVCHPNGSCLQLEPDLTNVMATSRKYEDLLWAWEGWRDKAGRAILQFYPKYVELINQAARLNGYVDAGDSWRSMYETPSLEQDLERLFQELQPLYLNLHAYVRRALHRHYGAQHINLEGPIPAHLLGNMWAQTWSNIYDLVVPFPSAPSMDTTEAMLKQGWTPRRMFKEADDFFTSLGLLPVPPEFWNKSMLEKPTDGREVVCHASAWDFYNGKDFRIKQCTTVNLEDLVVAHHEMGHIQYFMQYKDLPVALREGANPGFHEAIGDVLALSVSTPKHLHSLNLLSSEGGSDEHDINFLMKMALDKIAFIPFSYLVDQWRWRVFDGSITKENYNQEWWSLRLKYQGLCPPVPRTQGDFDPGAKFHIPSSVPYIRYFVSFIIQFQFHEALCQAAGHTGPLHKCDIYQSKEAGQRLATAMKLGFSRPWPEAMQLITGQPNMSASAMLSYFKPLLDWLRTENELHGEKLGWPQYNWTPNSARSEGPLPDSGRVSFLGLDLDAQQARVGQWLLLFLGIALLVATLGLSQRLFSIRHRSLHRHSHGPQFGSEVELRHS

[10] = Half life was evaluated after intravenous administration to rats; assay type: ADME, organism-based; details: rat, in vivo; summary of the method: as §2
[11] = Half life was evaluated after intravenous administration to dogs; assay type: ADME, organism-based, Canis lupus familiaris; details: dog, in vivo; summary of the method: as §2
[12] = Bioavailability administered orally at a dose of 10 mg/kg to rats; assay type: ADME, organism-based; details: rat, in vivo, po, read-out: BA; summary of the method: as §3
[13] = Bioavailability administered orally at a dose of 10 mg/kg to dogs; assay type: ADME, organism-based, Canis lupus familiaris; details: dog, in vivo, po, read-out: BA; summary of the method: as §3
[14] = Time to reach Cmax after oral administration to dogs; assay type: ADME, organism-based, Canis lupus familiaris; details: dog, in vivo; summary of the method: as §3
[15] = Pharmacokinetic parameter AUC after oral administration to rats; assay type: ADME, organism-based; details: rat, in vivo; summary of the method: as §3
[16] = Plasma administration to dogs; assay type: ADME, organism-based, Canis lupus familiaris; details: dog; summary of the method: as §2
[17] = Maximum plasma concentration after oral administration to dogs at a dose of 10 mg/kg; assay type: ADME, organism-based, Canis lupus familiaris; design: dose 10 mg/kg, route oral; details: dog; summary of the method: as §3
[18] = biological target: T3, Cathepsin G (Homo sapiens, UniProt P08311); assay: Inhibitory activity against human cathepsin G; summary of the method: as §4
T3 sequence (P08311 whole entry): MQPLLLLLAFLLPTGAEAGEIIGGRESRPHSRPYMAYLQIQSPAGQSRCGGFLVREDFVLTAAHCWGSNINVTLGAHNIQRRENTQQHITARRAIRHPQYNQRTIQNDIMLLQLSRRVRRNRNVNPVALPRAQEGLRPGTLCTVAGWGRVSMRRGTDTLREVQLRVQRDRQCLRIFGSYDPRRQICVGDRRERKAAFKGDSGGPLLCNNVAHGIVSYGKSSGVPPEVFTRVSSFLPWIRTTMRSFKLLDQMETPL

[19] = biological target: T4, Neutrophil elastase (Homo sapiens) (UniProt P08246); assay: Inhibitory activity against human leukocyte elastase (10 uM); No inhibition
T4 sequence (whole entry): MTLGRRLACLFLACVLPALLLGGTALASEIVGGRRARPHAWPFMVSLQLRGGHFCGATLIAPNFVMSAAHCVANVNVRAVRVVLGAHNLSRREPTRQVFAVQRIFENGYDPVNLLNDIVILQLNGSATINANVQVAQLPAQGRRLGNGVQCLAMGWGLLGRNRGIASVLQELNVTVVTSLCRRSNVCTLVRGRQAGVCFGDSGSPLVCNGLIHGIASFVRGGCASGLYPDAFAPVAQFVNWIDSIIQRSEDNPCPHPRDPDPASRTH

[20] = Pharmacokinetic parameter AUC after intravenous administration to rats; assay type: ADME, organism-based; details: rat, in vivo; summary of the method: as §2
[21] = Maximum plasma concentration after oral administration to rats; assay type: ADME, organism-based; design: route oral; details: rat; summary of the method: as §3
[22] = Plasma administration to rats; assay type: ADME, organism-based; details: rat; summary of the method: as §2
[23] = Time to reach Cmax after oral administration to rats; assay type: ADME, organism-based; details: rat, in vivo; summary of the method: as §3

Compound `Cc1cccc(-c2ncc(N)c(=O)n2CC(=O)NC(Cc2ccccc2)C(=O)C(F)(F)C(N)=O)c1` (stereo unspecified) has a Ki [1] of 13.3 nM.

`CNC(=O)C(F)(F)C(=O)C(Cc1ccccc1)NC(=O)Cn1c(-c2cccc(C)c2)ncc(N)c1=O` (stereo unspecified) showed a Ki [1] of 90.7 nM.

In the case of `COC(=O)CNC(=O)C(F)(F)C(=O)C(Cc1ccccc1)NC(=O)Cn1c(-c2cccc(C)c2)ncc(N)c1=O` (stereo unspecified), the Ki [1] is reported as 10.2 nM.

With `Cc1cccc(-c2ncc(N)c(=O)n2CC(=O)NC(Cc2ccccc2)C(=O)C(F)(F)F)c1` (stereo unspecified) the Ki [1] was 50.6 nM.

`Cc1cccc(-c2ncc(N)c(=O)n2CC(=O)NC(Cc2ccccc2)C(=O)C(F)(F)C(=O)NCc2ccccc2)c1` (stereo unspecified) showed a Ki [1] of 16.9 nM and a Selectivity [2] of 114.

With `Nc1cnc(-c2cccc(F)c2)n(CC(=O)NC(Cc2ccccc2)C(=O)C(F)(F)C(=O)NCc2ccccc2)c1=O` (stereo unspecified) the Ki [1] was 15.7 nM.

With `Cc1cccc(-c2ncc(N)c(=O)n2CC(=O)NC(Cc2ccccc2)C(=O)C(F)(F)C(=O)NCc2cccnc2)c1` (stereo unspecified) the Ki [1] was 28.9 nM.

Work on `CCN(CC)C(=O)CCNC(=O)C(F)(F)C(=O)C(Cc1ccccc1)NC(=O)Cn1c(-c2cccc(C)c2)ncc(N)c1=O` (stereo unspecified) yielded a Ki [1] of 33.7 nM.

In the case of `Cc1cccc(-c2ncc(N)c(=O)n2CC(=O)NC(Cc2ccccc2)C(=O)C(F)(F)C(=O)NCC(N)=O)c1` (stereo unspecified), the Ki [1] is reported as 12 nM and the Selectivity [2] is reported as 120.

Compound `Cc1cccc(-c2ncc(N)c(=O)n2CC(=O)NC(Cc2ccccc2)C(=O)C(F)(F)C(=O)NCC(=O)O)c1` (stereo unspecified) has a Ki [1] of 16.9 nM.

In the case of `Cc1cccc(-c2ncc(N)c(=O)n2CC(=O)NC(Cc2ccccc2)C(=O)C(F)(F)C(=O)Nc2cccc(C(=O)O)c2)c1` (stereo unspecified), the Ki [1] is reported as 9.7 nM.

With `Cc1cccc(-c2ncc(N)c(=O)n2CC(=O)NC(Cc2ccccc2)C(=O)C(F)(F)C(=O)Nc2ccc(C(=O)O)cc2)c1` (stereo unspecified) the Ki [1] was 16.6 nM.

`Cc1cccc(-c2ncc(N)c(=O)n2CC(=O)NC(Cc2ccccc2)C(=O)C(F)(F)C(=O)NCC(=O)N2CCCCC2)c1` (stereo unspecified) showed a Ki [1] of 10.2 nM.

With `Nc1cnc(-c2cccc(Cl)c2)n(CC(=O)NC(Cc2ccccc2)C(=O)C(F)(F)C(=O)NCc2ccccc2)c1=O` (stereo unspecified) the NI [3] was “inactive”, the Vd [4] was 0.257 L/kg and the AUC [5] was 18500 ng·h/mL. The Vd [6] was 0.369 L/kg, the Ki [7] was 1260 nM and the AUC [8] was 5720 ng·h/mL. For the same compound, the NI [9] was “inactive”, the half-life [10] was 2.1 h and the half-life [11] was 1.4 h. The bioavailability [12] was 17%, the bioavailability [13] was 32% and the Tmax [14] was 0.7 h. The AUC [15] was 12100 ng·h/mL, the clearance [16] was 3.25 mL/min/kg and the Cmax [17] was 7320 ng/mL. The Ki [18] was 1390 nM, the NI [19] was “inactive” and the AUC [20] was 7330 ng·h/mL. The Cmax [21] was 1520 ng/mL, the clearance [22] was 2.28 mL/min/kg and the Tmax [23] was 1.3 h.

For `Nc1cnc(-c2cccnc2)n(CC(=O)NC(Cc2ccccc2)C(=O)C(F)(F)C(=O)NCc2ccccc2)c1=O` (stereo unspecified), the Ki [1] was 74.3 nM.

`CCN(CC)C(=O)CNC(=O)C(F)(F)C(=O)C(Cc1ccccc1)NC(=O)Cn1c(-c2cccc(C)c2)ncc(N)c1=O` (stereo unspecified) showed a Ki [1] of 9.32 nM.

With `CCOC(=O)C(F)(F)C(=O)C(Cc1ccccc1)NC(=O)Cn1c(-c2cccc(C)c2)ncc(N)c1=O` (stereo unspecified) the Ki [1] was > 10000 nM.

With `Cc1cccc(-c2ncc(N)c(=O)n2CC(=O)NC(Cc2ccccc2)C(=O)C(F)(F)C(=O)O)c1` (stereo unspecified) the Ki [1] was > 10000 nM.

With `Nc1cnc(-c2ccncc2)n(CC(=O)NC(Cc2ccccc2)C(=O)C(F)(F)C(=O)NCc2ccccc2)c1=O` (stereo unspecified) the Ki [1] was 84.7 nM.

Work on `Cc1cccc(-c2ncc(N)c(=O)n2CC(=O)NC(Cc2ccccc2)C(=O)C(F)(F)C(=O)N(C)C)c1` (stereo unspecified) yielded a Ki [1] of 489 nM.

For `Cc1cccc(-c2ncc(N)c(=O)n2CC(=O)NC(Cc2ccccc2)C(=O)C(F)(F)C(=O)NCCC(=O)O)c1` (stereo unspecified), the Ki [1] was 23 nM and the Selectivity [2] was 62.2.

`COc1cccc(-c2ncc(N)c(=O)n2CC(=O)NC(Cc2ccccc2)C(=O)C(F)(F)C(=O)NCc2ccccc2)c1` (stereo unspecified) showed a Ki [1] of 13.8 nM.

In the case of `Cc1cccc(-c2ncc(N)c(=O)n2CC(=O)NC(Cc2ccccc2)C(=O)C(F)(F)C(=O)NCC(=O)N2CCCCCC2)c1` (stereo unspecified), the Ki [1] is reported as 3.56 nM.

For `Nc1cnc(-c2ccc(F)cc2)n(CC(=O)NC(Cc2ccccc2)C(=O)C(F)(F)C(=O)NCc2ccccc2)c1=O` (stereo unspecified), the Ki [1] was 440 nM and the Selectivity [2] was 7.45.

Compound `CCCCCNC(=O)C(F)(F)C(=O)C(Cc1ccccc1)NC(=O)Cn1c(-c2cccc(C)c2)ncc(N)c1=O` (stereo unspecified) has a Ki [1] of 18.5 nM.

Work on `Nc1cnc(-c2ccccc2)n(CC(=O)NC(Cc2ccccc2)C(=O)C(F)(F)C(=O)NCc2ccccc2)c1=O` (stereo unspecified) yielded a Ki [1] of 32.5 nM.

Work on `CCNC(=O)CNC(=O)C(F)(F)C(=O)C(Cc1ccccc1)NC(=O)Cn1c(-c2cccc(C)c2)ncc(N)c1=O` (stereo unspecified) yielded a Ki [1] of 7.71 nM.
